{
  "source": "ChEMBL document CHEMBL2331342",
  "about": "“Synthesis, in vitro antiplatelet activity and molecular modelling studies of 10-substituted 2-(1-piperazinyl)pyrimido[1,2-a]benzimidazol-4(10H)-ones” (Eur J Med Chem, 2013)",
  "type_in_all_cases": "functional, cell-free",
  "key": {"[1]": {"test": "Antiplatelet activity against collagen collagen-induced platelet aggregation in human plasma preincubated for 2 mins before addition of inducer by turbidimetric method", "outline": "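Platelet-rich plasma prepared from healthy volunteers' blood in 130 mM trisodium citrate (9:1), centrifuged 100 g, 30 min. After 2 min at 37 °C with compound or DMSO, bovine tendon collagen added (final 5.0 μg/mL). Born turbidimetric method, light transmission at 3 min. IC50 derived from inhibition–concentration curve (≥5 concentrations) relative to solvent control; mean ±SD, ≥5 platelet batches.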"}, "[2]": {"test": "Antiplatelet activity against collagen A23187-induced platelet aggregation in human plasma preincubated for 2 mins before addition of inducer by turbidimetric method", "outline": "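Human PRP from citrated blood of healthy volunteers (9:1 with 130 mM trisodium citrate, spun 100 g 30 min). Preincubated with compound or DMSO 37 °C 2 min, then A23187 added (final 20.0 μM). Born turbidimetric aggregometry; light transmission at 3 min. At least five concentrations; IC50 from inhibition–concentration curve versus solvent control, mean ±SD of at least five platelet batches.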"}, "[3]": {"test": "Antiplatelet activity against collagen ADP-induced platelet aggregation in human plasma preincubated for 2 mins before addition of inducer by turbidimetric method", "outline": "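Citrated PRP (blood:130 mM trisodium citrate 9:1, centrifuged 100 g for 30 min) from healthy human donors. Compound or DMSO preincubation at 37 °C for 2 min before ADP (final 5.0 μM). Turbidimetric (Born) read of light transmission after 3 min. IC50 from ≥5-concentration inhibition curve against solvent control; mean ±SD over at least five platelet batches.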"}},
  "data": [
    {"molecule": "CC(C)n1c2ccccc2n2c(=O)cc(N3CCNCC3)nc12", "values": [
      {"measurement": "IC50", "setting": "[1]", "result": 77, "unit": "µM"},
      {"measurement": "IC50", "setting": "[2]", "result": 142, "unit": "µM"},
      {"measurement": "IC50", "setting": "[3]", "result": 116, "unit": "µM"}
    ]},
    {"molecule": "O=c1cc(N2CCNCC2)nc2n(Cc3cccnc3)c3ccccc3n12", "values": [
      {"measurement": "IC50", "setting": "[1]", "result": 9, "unit": "µM"},
      {"measurement": "IC50", "setting": "[2]", "result": 23, "unit": "µM"},
      {"measurement": "IC50", "setting": "[3]", "result": 15, "unit": "µM"}
    ]},
    {"molecule": "O=c1cc(N2CCNCC2)nc2oc3ccc(Cl)cc3n12", "values": [
      {"measurement": "IC50", "setting": "[1]", "result": 8.8, "unit": "µM"},
      {"measurement": "IC50", "setting": "[2]", "result": 13, "unit": "µM"},
      {"measurement": "IC50", "setting": "[3]", "result": 3.6, "unit": "µM"}
    ]},
    {"molecule": "O=C1CCc2cc(OCCCCc3nnnn3C3CCCCC3)ccc2N1", "note": "[CILOSTAZOL]", "values": [
      {"measurement": "IC50", "setting": "[1]", "result": 40, "unit": "µM"},
      {"measurement": "IC50", "setting": "[2]", "result": 109, "unit": "µM"},
      {"measurement": "IC50", "setting": "[3]", "result": 73, "unit": "µM"}
    ]},
    {"molecule": "CCn1c2ccccc2n2c(=O)cc(N3CCNCC3)nc12", "values": [
      {"measurement": "IC50", "setting": "[1]", "result": 55, "unit": "µM"},
      {"measurement": "IC50", "setting": "[2]", "result": 206, "unit": "µM"},
      {"measurement": "IC50", "setting": "[3]", "result": 127, "unit": "µM"}
    ]},
    {"molecule": "CSCn1c2ccccc2n2c(=O)cc(N3CCNCC3)nc12", "values": [
      {"measurement": "IC50", "setting": "[1]", "result": 31, "unit": "µM"},
      {"measurement": "IC50", "setting": "[2]", "result": 60, "unit": "µM"},
      {"measurement": "IC50", "setting": "[3]", "result": 26, "unit": "µM"}
    ]},
    {"molecule": "Cc1[nH]c(=O)c(C#N)cc1-c1ccncc1", "note": "[MILRINONE]", "values": [
      {"measurement": "IC50", "setting": "[1]", "result": 12, "unit": "µM"},
      {"measurement": "IC50", "setting": "[2]", "result": 14, "unit": "µM"},
      {"measurement": "IC50", "setting": "[3]", "result": 11, "unit": "µM"}
    ]},
    {"molecule": "O=c1cc(N2CCNCC2)nc2n(CCN3CCCC3)c3ccccc3n12", "values": [
      {"measurement": "IC50", "setting": "[1]", "result": 28, "unit": "µM"},
      {"measurement": "IC50", "setting": "[2]", "result": 42, "unit": "µM"},
      {"measurement": "IC50", "setting": "[3]", "result": 16, "unit": "µM"}
    ]},
    {"molecule": "CC(c1ccccc1)n1c2ccccc2n2c(=O)cc(N3CCNCC3)nc12", "note": "(stereo not drawn)", "values": [
      {"measurement": "IC50", "setting": "[1]", "result": 172, "unit": "µM"},
      {"measurement": "IC50", "setting": "[2]", "result": 175, "unit": "µM"},
      {"measurement": "IC50", "setting": "[3]", "result": 163, "unit": "µM"}
    ]},
    {"molecule": "COc1c(C)cnc(Cn2c3ccccc3n3c(=O)cc(N4CCNCC4)nc23)c1C", "values": [
      {"measurement": "IC50", "setting": "[1]", "result": 49, "unit": "µM"},
      {"measurement": "IC50", "setting": "[2]", "result": 56, "unit": "µM"},
      {"measurement": "IC50", "setting": "[3]", "result": 33, "unit": "µM"}
    ]},
    {"molecule": "O=c1cc(N2CCNCC2)nc2n(CCN3CCOCC3)c3ccccc3n12", "values": [
      {"measurement": "IC50", "setting": "[1]", "result": 15, "unit": "µM"},
      {"measurement": "IC50", "setting": "[2]", "result": 11, "unit": "µM"},
      {"measurement": "IC50", "setting": "[3]", "result": 12, "unit": "µM"}
    ]},
    {"molecule": "CCN(CC)c1cc(=O)n2c3ccccc3n(CC)c2n1", "values": [
      {"measurement": "IC50", "setting": "[1]", "result": 75, "unit": "µM"},
      {"measurement": "IC50", "setting": "[2]", "result": "> 1000", "unit": "µM"},
      {"measurement": "IC50", "setting": "[3]", "result": "> 1000", "unit": "µM"}
    ]},
    {"molecule": "O=c1cc(N2CCNCC2)nc2n(CCc3ccccc3)c3ccccc3n12", "values": [
      {"measurement": "IC50", "setting": "[1]", "result": 15, "unit": "µM"},
      {"measurement": "IC50", "setting": "[2]", "result": 75, "unit": "µM"},
      {"measurement": "IC50", "setting": "[3]", "result": 53, "unit": "µM"}
    ]},
    {"molecule": "CC(=O)Oc1ccccc1C(=O)O", "note": "[ASPIRIN]", "values": [
      {"measurement": "IC50", "setting": "[1]", "result": 183, "unit": "µM"},
      {"measurement": "IC50", "setting": "[2]", "result": "> 1000", "unit": "µM"},
      {"measurement": "IC50", "setting": "[3]", "result": "> 1000", "unit": "µM"}
    ]},
    {"molecule": "CN(C)CCn1c2ccccc2n2c(=O)cc(N3CCNCC3)nc12", "values": [
      {"measurement": "IC50", "setting": "[1]", "result": 8, "unit": "µM"},
      {"measurement": "IC50", "setting": "[2]", "result": 41, "unit": "µM"},
      {"measurement": "IC50", "setting": "[3]", "result": 36, "unit": "µM"}
    ]},
    {"molecule": "O=c1cc(N2CCNCC2)nc2n(Cc3ccncc3)c3ccccc3n12", "values": [
      {"measurement": "IC50", "setting": "[1]", "result": 21, "unit": "µM"},
      {"measurement": "IC50", "setting": "[2]", "result": 32, "unit": "µM"},
      {"measurement": "IC50", "setting": "[3]", "result": 15, "unit": "µM"}
    ]},
    {"molecule": "O=c1cc(N2CCNCC2)nc2n(Cc3ccccc3)c3ccccc3n12", "values": [
      {"measurement": "IC50", "setting": "[1]", "result": 27, "unit": "µM"},
      {"measurement": "IC50", "setting": "[2]", "result": 143, "unit": "µM"},
      {"measurement": "IC50", "setting": "[3]", "result": 90, "unit": "µM"}
    ]},
    {"molecule": "CCCn1c2ccccc2n2c(=O)cc(N3CCNCC3)nc12", "values": [
      {"measurement": "IC50", "setting": "[1]", "result": 50, "unit": "µM"},
      {"measurement": "IC50", "setting": "[2]", "result": 50, "unit": "µM"},
      {"measurement": "IC50", "setting": "[3]", "result": 62, "unit": "µM"}
    ]},
    {"molecule": "CCN(CC)CCn1c2ccccc2n2c(=O)cc(N3CCNCC3)nc12", "values": [
      {"measurement": "IC50", "setting": "[1]", "result": 13, "unit": "µM"},
      {"measurement": "IC50", "setting": "[2]", "result": 13, "unit": "µM"},
      {"measurement": "IC50", "setting": "[3]", "result": 16, "unit": "µM"}
    ]},
    {"molecule": "CCN(CC)c1cc(=O)nc2n(CC)c3ccccc3n12", "values": [
      {"measurement": "IC50", "setting": "[1]", "result": 75, "unit": "µM"},
      {"measurement": "IC50", "setting": "[2]", "result": 415, "unit": "µM"},
      {"measurement": "IC50", "setting": "[3]", "result": "> 1000", "unit": "µM"}
    ]},
    {"molecule": "O=c1cc(N2CCNCC2)nc2n(Cc3ccccn3)c3ccccc3n12", "values": [
      {"measurement": "IC50", "setting": "[1]", "result": 30, "unit": "µM"},
      {"measurement": "IC50", "setting": "[2]", "result": 38, "unit": "µM"},
      {"measurement": "IC50", "setting": "[3]", "result": 19, "unit": "µM"}
    ]}
  ]
}
